Assay results from ChEMBL document CHEMBL4680064, “Natural product inspired optimization of a selective TRPV6 calcium channel inhibitor” (RSC Med Chem, 2020).
Activity calls are given as the source filed them. The calls are words filed in the database; no cut-off is given here.

Columns and labels:
[1] = target: T1, Transient receptor potential cation channel subfamily V member 6 (Homo sapiens) (UniProt Q9H1D0); test: Inhibition of human TRPV6 expressed in HEK293 cells assessed as reduction in Cd2+ influx at 10 uM preincubated with compound followed by Cdcl2 addition measured for 12 to 30 mins by Leadmium-green and Alexafluor-594 conjugate based confocal microscopic analysis; type: cell-based; conditions: time lower […], time upper 30.0 min
T1 sequence (whole entry): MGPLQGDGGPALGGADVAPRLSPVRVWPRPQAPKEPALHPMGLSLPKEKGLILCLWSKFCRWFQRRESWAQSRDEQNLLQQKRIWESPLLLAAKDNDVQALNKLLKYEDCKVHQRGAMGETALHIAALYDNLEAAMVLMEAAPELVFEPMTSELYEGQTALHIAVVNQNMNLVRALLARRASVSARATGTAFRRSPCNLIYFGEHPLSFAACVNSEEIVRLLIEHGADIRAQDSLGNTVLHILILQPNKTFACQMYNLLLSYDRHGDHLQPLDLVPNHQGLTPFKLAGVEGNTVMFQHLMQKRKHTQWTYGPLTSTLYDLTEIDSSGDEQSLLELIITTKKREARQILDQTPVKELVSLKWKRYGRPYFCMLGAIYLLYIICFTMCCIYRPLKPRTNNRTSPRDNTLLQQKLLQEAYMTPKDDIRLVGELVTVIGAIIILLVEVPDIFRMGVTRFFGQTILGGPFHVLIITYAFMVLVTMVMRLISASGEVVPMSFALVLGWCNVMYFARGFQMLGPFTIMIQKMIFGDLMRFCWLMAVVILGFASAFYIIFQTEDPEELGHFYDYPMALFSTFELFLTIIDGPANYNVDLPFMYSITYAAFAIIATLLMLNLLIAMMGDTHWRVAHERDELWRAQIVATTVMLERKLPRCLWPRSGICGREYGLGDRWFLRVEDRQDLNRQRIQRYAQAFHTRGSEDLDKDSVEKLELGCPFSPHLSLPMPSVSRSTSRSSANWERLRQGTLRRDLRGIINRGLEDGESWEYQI
Method in brief: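 HEK-hTRPV6 cells on poly-D-lysine chambered coverglass, 24 h. Stained 30 min at 37 °C in nominally Ca²⁺-free buffer with Leadmium Green, Hoechst 33258 and WGA-Alexa Fluor 594 at 5, 1 and 5 ng/µL final. Washed, then test compound at 10 µM or DMSO added. CdCl2 at 50 µM final was added at the start of 30 min confocal imaging at 100X. Total fluorescence per channel was plotted over time.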

HEK293 = test: Effect on cadmium induced toxicity in wild type human HEK293 cells assessed as cell survival at 1 to 10 uM incubated for 24 hrs by XTT assay; type: functional, cell-based; conditions: dose 1-10 µM
Method in brief: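 HEK293 wt or HEK-hTRPV6 cells in DMEM with 10% FBS, glutamine, penicillin/streptomycin and non-essential amino acids. Seeded at 1.5 x 10⁴ cells/well and left 24 h, then given CdCl2 at 50 to 0.05 µM with or without test compound at 1.0 or 10 µM; blank was 0.01% DMSO. Incubation 24 h at 37 °C. XTT/PMS read for 2 h at A450−A650, as % viable versus blank. n = 4/concentration, 2 independent experiments.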

[2] = Inhibition of rat L-type calcium channel (diltiazem site) at 10 uM
[3] = Inhibition of SOCE in human MDA-MB-231 cells at 5 uM pretreated for 20 mins followed by Tg addition for 10 mins followed by CaCl2 addition by FLIPR assay; type: cell-based; conditions: mda-mb-231, 0.5 h, time 30 min
Method in brief: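 MDA-MB-231 cells at 6 x 10⁴ cells/well in phenol-red-free RPMI with 10% FBS, assayed 16 h later. Loaded in nominally Ca²⁺-free buffer with calcium-5 for 40 min at 37 °C. Compound, with GSK-7975A as reference, given for 20 min. After a 50 s baseline, thapsigargin was added and followed for 10 min, then CaCl2 was added. SOCE taken as AUC of the Ca²⁺ entry trace.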

D(2) dopamine receptor = D(2) dopamine receptor (Homo sapiens, UniProt P14416); test: Inhibition of human dopamine D2S receptor at 10 uM
D(2) dopamine receptor, sequence (P14416 whole entry): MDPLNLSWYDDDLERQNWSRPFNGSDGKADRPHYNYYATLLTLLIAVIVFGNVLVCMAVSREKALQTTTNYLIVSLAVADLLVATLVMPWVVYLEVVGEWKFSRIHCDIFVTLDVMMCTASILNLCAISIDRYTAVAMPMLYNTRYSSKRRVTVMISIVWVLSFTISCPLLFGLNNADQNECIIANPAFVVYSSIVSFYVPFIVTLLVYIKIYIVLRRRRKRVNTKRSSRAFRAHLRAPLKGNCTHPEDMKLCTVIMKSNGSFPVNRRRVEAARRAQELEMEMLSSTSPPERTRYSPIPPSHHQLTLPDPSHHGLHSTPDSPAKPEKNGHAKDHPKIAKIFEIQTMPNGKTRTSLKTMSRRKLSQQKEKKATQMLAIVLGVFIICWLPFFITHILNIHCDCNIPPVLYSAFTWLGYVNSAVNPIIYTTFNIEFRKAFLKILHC

[4] = target: T2, Alpha-1A adrenergic receptor (Homo sapiens, UniProt P35348); test: Inhibition of human alpha1A adrenergic receptor at 10 uM
T2 sequence (P35348 whole entry): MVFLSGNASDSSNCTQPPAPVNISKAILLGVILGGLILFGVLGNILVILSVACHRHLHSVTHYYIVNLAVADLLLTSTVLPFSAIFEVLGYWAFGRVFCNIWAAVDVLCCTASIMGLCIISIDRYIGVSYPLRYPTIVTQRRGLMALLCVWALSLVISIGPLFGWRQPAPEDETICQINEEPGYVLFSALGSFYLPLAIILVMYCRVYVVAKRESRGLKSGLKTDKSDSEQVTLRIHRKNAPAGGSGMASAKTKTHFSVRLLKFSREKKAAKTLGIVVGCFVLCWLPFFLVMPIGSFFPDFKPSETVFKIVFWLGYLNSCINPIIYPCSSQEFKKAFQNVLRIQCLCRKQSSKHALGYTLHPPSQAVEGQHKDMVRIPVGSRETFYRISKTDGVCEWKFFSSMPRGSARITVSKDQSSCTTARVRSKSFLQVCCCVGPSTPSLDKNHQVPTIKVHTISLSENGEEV

D(1A) dopamine receptor = D(1A) dopamine receptor (Homo sapiens, UniProt P21728); test: Inhibition of human dopamine D1 receptor at 10 uM
D(1A) dopamine receptor, sequence (P21728 whole entry): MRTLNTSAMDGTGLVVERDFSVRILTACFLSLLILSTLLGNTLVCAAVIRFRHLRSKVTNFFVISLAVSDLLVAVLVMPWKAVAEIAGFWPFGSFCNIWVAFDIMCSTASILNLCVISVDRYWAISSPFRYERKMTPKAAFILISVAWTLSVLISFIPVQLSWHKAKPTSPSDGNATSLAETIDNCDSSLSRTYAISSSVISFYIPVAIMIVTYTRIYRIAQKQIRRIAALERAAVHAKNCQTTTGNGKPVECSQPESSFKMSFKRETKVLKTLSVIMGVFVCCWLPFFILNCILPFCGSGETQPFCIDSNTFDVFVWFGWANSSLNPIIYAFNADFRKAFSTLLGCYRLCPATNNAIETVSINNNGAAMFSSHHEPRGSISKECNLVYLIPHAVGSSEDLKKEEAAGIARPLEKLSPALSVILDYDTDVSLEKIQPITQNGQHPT

[5] = target: T3, Muscarinic acetylcholine receptor M2 (Homo sapiens, UniProt P08172); test: Inhibition of human muscarinic M2 receptor at 10 uM
T3 sequence (P08172 whole entry): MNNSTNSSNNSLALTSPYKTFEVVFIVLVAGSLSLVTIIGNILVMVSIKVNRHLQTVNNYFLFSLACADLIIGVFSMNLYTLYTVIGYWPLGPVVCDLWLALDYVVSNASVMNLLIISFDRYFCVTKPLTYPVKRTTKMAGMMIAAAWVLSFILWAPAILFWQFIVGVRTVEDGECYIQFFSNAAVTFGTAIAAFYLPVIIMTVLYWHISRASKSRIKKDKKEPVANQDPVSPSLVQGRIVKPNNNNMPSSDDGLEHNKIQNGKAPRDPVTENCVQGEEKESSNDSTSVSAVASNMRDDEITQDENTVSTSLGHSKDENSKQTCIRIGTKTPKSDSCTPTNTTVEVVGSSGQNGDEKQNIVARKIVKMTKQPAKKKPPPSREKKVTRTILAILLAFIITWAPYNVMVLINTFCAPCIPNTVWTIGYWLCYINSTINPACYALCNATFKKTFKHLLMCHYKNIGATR

## O=c1ccc(CN2CCN([C@H]3CC[C@@](O)(c4cccc(C(F)(F)F)c4)CC3)CC2)c[nH]1
[1]
  inhibition: Active
HEK293
  Activity: inactive
[2]
  inhibition (INH): Not Active
[3]
  inhibition (INH): Not Active
D(2) dopamine receptor
  inhibition (INH): Not Active
[4]
  inhibition (INH): Not Active
D(1A) dopamine receptor
  inhibition (INH): Not Active
[5]
  inhibition (INH): Not Active
